For this test, the target named is T1, Interleukin-2 (Mus musculus, UniProt P04351).
T1 sequence (P04351 whole entry): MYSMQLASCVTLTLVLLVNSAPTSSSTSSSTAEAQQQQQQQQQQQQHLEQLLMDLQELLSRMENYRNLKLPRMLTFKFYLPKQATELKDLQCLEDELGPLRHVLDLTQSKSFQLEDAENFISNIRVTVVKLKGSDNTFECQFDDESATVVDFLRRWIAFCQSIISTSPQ
Kind of test: The compound was evaluated in vitro for the immunosuppressive activity in interleukin-2 by interleukin-2 reporter gene assay (IL2-RGA). In outline:
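Cellular immunosuppression read in the mouse mixed lymphocyte reaction or the interleukin-2 reporter gene assay. The IC50 in nM is the mean of three independent experiments.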
Background: In a reporter assay the amount or activity of a reporter protein is the signal.

Among the data in BindingDB's records for doi:10.1021/jm00017a020 (Sandoz Pharma, 1995) are IC50 values, retold here.

As a reminder, the IC50 is the concentration needed to halve the response being measured. Low values mean higher potency, high ones lower potency.

`C/C=C/C[C@@H](C)[C@@H](O)[C@@H]1C(=O)N[C@H](CCCO)C(=O)N(C)CC(=O)N(C)[C@H](CC(C)C)C(=O)N[C@H](C(C)C)C(=O)N(C)[C@H](CC(C)C)C(=O)N[C@H](C)C(=O)N[C@@H](C)C(=O)N(C)[C@H](CC(C)C)C(=O)N(C)[C@H](CC(C)C)C(=O)N(C)[C@H](C(C)C)C(=O)N1C` [33-(1-Hydroxy-2-methyl-hex-4-enyl)-30-(3-hydroxy-propyl)-6,9,18,24-tetraisobutyl-3,21-diisopropyl-1,4,7,10,12,15,19,25,28-nonamethyl-1,4,7,10,13,16,19,22,25,28,31undecaaza-cyclotritriacontan-2,5,8,11,14,17,20,23,26,29,32-undecaone] had an IC50 of 70 nM. As for `C/C=C/C[C@@H](C)[C@@H](O)[C@H]1C(=O)N[C@@H](CCC)C(=O)N(C)CC(=O)N(C)[C@@H](CC(C)C)C(=O)N[C@@H](C(C)C)C(=O)N(C)[C@@H](CC(C)C)C(=O)N[C@@H](C)C(=O)N[C@H](C)C(=O)N(C)[C@@H](CC(C)C)C(=O)N(C)[C@@H](CC(C)C)C(=O)N(C)[C@@H](C(C)C)C(=O)N1C` [GECLOSPORIN], the figure is 13 nM.
